# Shown are actives, neighbours in structure and some others; about 1% of the full set was active somewhere.
# proCasp7 act – counter-screen: procaspase-7 (human) activation. P55210. recombinant procaspase-7, Ac-DEVD-pNA absorbance 405 nm; D23A/D198A/D206A triple mutant, cannot self-cleave; scale: DMSO 0, 5 µM enzyme 100. activation, % at 8.5 µM. 330,000 compounds, 0.093% hits;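 active means percent activation above the screen-wide mean plus 3 SD, cut at about 25% in these data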
#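 buffer or medium = Zinc-free HEPES/NaCl buffer, pH 7.4 | material = Procaspase-7 triple mutant (PC-7 D3A) | input = 2 µM procaspase-7 mutant as dispensed | signal = Epi-absorbance of released pNA at 405 nm, two timepoints | timing = 1 h preincubation, 2 h reaction | replicates = singlicate compound testing | evaluation = % activation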
# LYPLA1 inh – LYPLA1 (human) inhibition in PME1 counter-screen | inhibition, % at 5.9 µM | recombinant LYPLA1, FP-Rh probe fluorescence polarization | 320,000 compounds, 0.16% hits | AID 2174;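 active means inhibition above the mean of all tested compounds plus 3 SD, set per campaign, cut at about 14% in these data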;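 further: inhibitors block serine hydrolase probe labeling of LYPLA1 so polarization falls; 0% = enzyme with DMSO and 100% = wells lacking LYPLA1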
# Target sequence (O75608 whole entry, looked up): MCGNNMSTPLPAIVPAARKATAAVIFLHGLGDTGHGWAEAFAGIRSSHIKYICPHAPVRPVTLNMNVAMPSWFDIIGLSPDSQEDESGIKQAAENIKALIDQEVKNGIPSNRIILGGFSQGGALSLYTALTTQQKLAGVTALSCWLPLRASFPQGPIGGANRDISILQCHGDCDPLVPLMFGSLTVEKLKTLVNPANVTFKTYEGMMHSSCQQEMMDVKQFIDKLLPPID
# LYPLA2 inh – counter-screen for PME1 inhibitors: inhibitors of human LYPLA2 | recombinant LYPLA2, FP-Rh probe fluorescence polarization | inhibition, % at 5.9 µM | 320,000 compounds, 0.38% hits;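 active means inhibition above the screen-wide mean plus 3 SD, limit set per campaign, cut at about 26% in these data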;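 further: 0% = LYPLA2 with DMSO and 100% = wells lacking LYPLA2 enzyme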
# Target sequence (O95372 whole entry, looked up): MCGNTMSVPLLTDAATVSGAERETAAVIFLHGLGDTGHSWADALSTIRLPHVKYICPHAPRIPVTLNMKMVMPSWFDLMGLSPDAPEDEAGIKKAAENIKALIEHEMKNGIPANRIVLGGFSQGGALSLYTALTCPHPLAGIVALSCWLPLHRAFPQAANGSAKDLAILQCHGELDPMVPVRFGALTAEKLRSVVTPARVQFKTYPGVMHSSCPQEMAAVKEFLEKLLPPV
# Fam108B counter – Fam108B inhibition, counter-screen for RBBP9 inhibitors. AID 1947. 300,000 compounds, 0.33% hits. recombinant Fam108B, FP-Rh probe fluorescence polarization. inhibition, % at 9.51 µM;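 active means inhibition above the screen mean inhibition plus 3 SD, computed separately per campaign, cut at about 18% in these data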;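 further: inhibitors lower polarization as less probe binds the enzyme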
# PME-1 primary – blocks human protein phosphatase methylesterase 1. Q9Y570. recombinant PME-1, FP-Rh probe fluorescence polarization. inhibition, % at 5.9 µM. 320,000 compounds, 0.53% hits;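 active means inhibition above the campaign mean of all compounds plus 3 SD, cut at about 26% in these data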;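 further: competitive labeling of PME-1 active site by serine hydrolase directed probe; 0% = PME-1 with DMSO and 100% = wells lacking PME-1 enzyme; inhibitors block probe labeling so polarization falls and inhibition rises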
# proCasp3 act – procaspase-3 (human) activation. recombinant procaspase-3 D3A, Ac-DEVD-pNA absorbance 405 nm. activation, % at 8.5 µM. 330,000 compounds, 0.11% hits. AID 463141;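 active means activation above the mean of all tested compounds plus 3 SD, cut at about 21% in these data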;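 further: 0% = DMSO alone and 100% = DMSO wells spiked with extra 5 µM PC-3 D3A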
# Target sequence (P42574 whole entry D9A/D28A/D175A): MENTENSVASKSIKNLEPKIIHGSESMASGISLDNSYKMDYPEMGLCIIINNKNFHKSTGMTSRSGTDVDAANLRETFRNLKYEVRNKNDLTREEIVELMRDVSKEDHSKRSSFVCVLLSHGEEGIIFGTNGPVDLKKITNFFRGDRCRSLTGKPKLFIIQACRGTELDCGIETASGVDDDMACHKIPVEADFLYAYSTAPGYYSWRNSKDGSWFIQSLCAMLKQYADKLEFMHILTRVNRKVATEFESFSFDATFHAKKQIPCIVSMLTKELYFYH
#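 assay system = Procaspase-3 D3A mutant | signal = absorbance at 405 nm, 0 and 120 min | times = 1 h preincubation plus 2 h reaction at 25 °C | repeats = single replicate | read-out = % activation between DMSO and enzyme-spiked controls | medium = Zinc-free HEPES saline buffer with Triton X-100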
# Fam108b confirm – confirmation of mouse Fam108b serine hydrolase inhibitors | 930 compounds, 44% hits | inhibition, % at 9.51 µM | shares compounds with Fam108B counter | AID 1978 | recombinant Fam108b, FP-Rh probe fluorescence polarization;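 active means inhibition above a limit from the primary screen, the mean over all compounds plus 3 SD, cut at about 19% in these data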;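 further: 0% = median of active Fam108b wells and 100% = catalytically dead S170A mutant; inhibitors free the probe so polarization falls as inhibition rises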
# Fam108b ABPP HTS – mouse ABHD17B inhibition; shares compounds with Fam108B counter; recombinant Fam108b, gel-based ABPP, fluorophosphonate probe; inhibition, % at 20 µM; 260 compounds, 44% hits; AID 588649; in the data active means inhibition above about 40%
# An asterisk follows results filed as active; . = not tested or not shown.
SMILES,proCasp7 act,LYPLA1 inh,LYPLA2 inh,Fam108B counter,PME-1 primary,proCasp3 act,Fam108b confirm,others
C/C(=N\NC(=O)c1ccccc1O)C1C(=O)c2ccccc2C1=O,2.2,5.7,15.3,51.5*,14.9,-5.3,50.7*,
CCN(CC)c1ccc(/C=N/NC(=O)c2ccc3nc[nH]c3c2)c(O)c1,16.3,-5.0,-7.4,22.4*,-3.1,4.7,7.5,
C/C(=C\C(=O)c1cccnc1)Nc1ccc(O)cc1,-31.0,1.8,9.4,47.6*,-16.2,-10.6,-2.9,
CCN(c1ccccc1)S(=O)(=O)c1cccc(C(=O)NCc2ccccn2)c1,18.0,0.4,1.2,4.7,-1.6,0.8,.,
Cc1ccc(NC(=O)COc2ccccc2)c(NC(=O)c2ccco2)c1,-0.2,-0.2,-2.2,2.2,-1.1,6.7,.,
CC(C)(C)OC(=O)NCCCCC1=CC2=CC(=O)C(C)(O)C(=O)C2=CO1 (stereo not given),-0.6,-3.7,-4.0,-1.2,0.8,-5.9,.,
CC(=O)c1cccc(NS(=O)(=O)c2ccc(N/C=C\C(=O)c3ccc(F)cc3)cc2)c1,12.5,-23.0,-27.9,22.0*,-15.0,-1.9,-6.4,
CCN(CC)C(=O)c1ncn(C)c1C(=O)N(CC)CC,5.7,.,.,.,.,2.1,.,
O=C(OCc1cccc(Cl)c1)c1cc(S(=O)(=O)N2CCCCC2)ccc1N1CCOCC1,-2.9,-2.4,-6.5,0.9,9.0,4.5,.,
N#Cc1c(NC(=O)c2ccccc2Cl)n(Cc2ccccc2)c2nc3ccccc3nc12,-23.0,-4.9,-6.4,11.9,12.1,-20.4,.,
CCOC(=O)c1ccc(NC(=O)C(=O)NCc2ccncc2)cc1,-3.5,1.4,7.6,5.9,-4.8,5.7,.,
Cc1nc2ccccc2c(=O)n1/N=C/C=C/c1ccccc1,-4.2,0.5,6.1,24.0*,0.8,5.9,82.5*,
CC1CCC(NC(=O)COC(=O)c2cccnc2Cl)CC1 (stereo not given),2.7,1.4,-1.6,.,1.4,7.1,.,
O=[N+]([O-])c1ccc(S(=O)(=O)Nc2ccc(-c3csc(-c4ccccc4)n3)cc2)cc1,6.7,-11.9,-7.3,24.6*,3.9,2.3,-6.6,
CC/C(=N\NC(=O)c1nnn(-c2nonc2N)c1-c1cccc(OC)c1)c1ccc(C)cc1,1.8,-1.9,-7.3,-5.0,-3.4,2.7,.,
COc1ccc(NC(=O)CCC(=O)OCC(=O)c2ccc(Oc3ccc([N+](=O)[O-])cc3)cc2)cc1,-8.2,1.5,25.8*,-2.0,1.7,-5.2,.,
CNc1ccc(Br)cc(C(=O)/C=C/c2ccc3c(c2)OCO3)c1=O,-31.1,5.1,11.5,18.2*,2.9,-19.1,6.5,
O=C(O)c1ccc(-n2cccc2/C=C2/NC(=O)N(c3ccccc3)C2=O)cc1,-12.7,-1.4,5.7,20.3*,-14.8,-7.1,17.5,
Cc1cccc(C(=O)NNC(=S)NC(=O)c2cccs2)c1,-9.4,3.6,2.6,-0.1,-4.6,-6.6,.,
CCCC(=O)Nc1sc2c(c1C#N)CCCCC2,3.8,3.3,-4.2,69.7*,3.9,0.2,-6.1,
COc1ccc2nc(SCC(=O)N(C)C3CCCCC3)[nH]c2c1,-9.1,-4.8,2.0,.,1.1,5.2,.,
O=C1C2C3C=CC(C3)C2C(=O)N1CNc1ccc(O)cc1 (stereo not given),-10.1,10.6,23.9,32.9*,44.5*,-8.5,12.0,
Cc1cc(NC(=O)CN2C(=O)NC3(CCCCCC3)C2=O)ccc1Br,-2.9,-3.0,0.9,.,-0.1,6.0,.,
COc1ccc(Nc2nnc(SCc3cc([N+](=O)[O-])cc4c3OCOC4)s2)cc1,-7.9,-4.8,-0.2,2.0,-1.6,6.8,.,
Cc1c(Br)c(=O)oc2c(Br)c(O)c(O)cc12,-11.0,5.1,3.0,24.7*,13.6,-17.6,21.0*,
SMILES,proCasp7 act,LYPLA1 inh,LYPLA2 inh,Fam108B counter,PME-1 primary,proCasp3 act,Fam108b confirm,others
COc1ccc(-c2nc(SCC(=O)NCc3ccco3)c(-c3ccccc3)[nH]2)cc1OC,2.1,-0.7,-5.4,19.9*,7.3,6.2,-2.5,
O=c1oc(-c2ccccc2NS(=O)(=O)c2ccccc2)nc2ccccc12,10.9,-3.4,-1.3,20.9*,-2.7,1.6,18.0,
Cc1cc(C)c2c(c1)NC(C(=O)O)C1CC=CC21 (stereo not given),-9.6,-0.9,5.8,21.3*,5.2,-1.3,14.1,
CCN(CC)S(=O)(=O)c1cc(NC(=O)COC(=O)c2sc3ccccc3c2Cl)ccc1C,0.4,-3.2,-5.3,42.6*,7.7,-4.7,58.6*,Fam108b ABPP HTS=90.0*
Cc1cc(C)c(C)c(S(=O)(=O)N(C)C2CCN(C)CC2)c1C,6.5,-2.2,1.6,1.6,1.3,-2.4,.,
O=C(NNc1c2ccccc2nc2ccccc12)c1ccc(O)cc1O,-15.8,-11.1,-10.7,25.1*,77.7*,-15.4,12.3,
CCOc1cccc(CNc2ccc(O)cc2)c1OCc1ccccc1Cl,-13.4,6.8,19.7,5.9,33.7*,-8.7,.,
O=C(Nc1ccccc1N1CCOCC1)c1ccc([N+](=O)[O-])s1,6.4,.,.,.,.,-4.6,.,
O=C(O)COc1ccccc1/C=N/NC(=O)CSc1nnc(SCc2ccc(Cl)cc2)s1,-6.0,-0.7,-4.1,-5.4,10.6,7.4,.,
COc1cccc(-n2c(SCc3cc(=O)oc4cc(O)c(O)cc34)nc3ccccc3c2=O)c1,-6.7,-13.3,-9.1,26.0*,20.4,6.5,46.4*,Fam108b ABPP HTS=85.0*
O=C(c1ccco1)N1CCN(c2ncnc3c2nnn3Cc2ccccc2Cl)CC1,5.4,8.4,17.1,6.7,7.7,2.6,.,
CC1=NOC(=O)/C1=C/c1ccc(-c2ccc(Cl)cc2)o1,-12.4,3.5,10.7,18.8*,-1.0,-5.5,15.9,
Cc1ccc(C(=O)O)cc1NC(=S)NC(=O)Cc1ccccc1,0.7,2.3,2.7,-1.8,3.7,1.8,.,
CN(C)c1ccc(NC(=O)Nc2csc3ccccc23)cc1,-22.7,-15.9,-6.6,19.4*,18.6,-6.0,26.7*,
CC(C)c1ccc(S(=O)(=O)/N=C2/C=C(Sc3ncn[nH]3)C(=O)c3ccccc32)cc1,-37.8,2.6,36.3*,57.5*,41.5*,-22.2,35.5*,
COc1cccc(/C=N/NC(=O)N/N=C/c2cccc(OC)c2O)c1O,11.2,-4.3,-7.7,5.1,-33.7,2.7,.,
COC(=O)CCCC1=CC2=CC(=O)C(C)(OC(=O)c3cnc4ccccc4n3)C(=O)C2=CO1 (stereo not given),-6.6,20.2*,24.2,13.0,24.7,0.1,.,

# Assay outcomes: PubChem, The Scripps Research Institute Molecular Screening Center
